# ChEMBL document CHEMBL2150978, “Phosphorodiamidates as a promising new phosphate prodrug motif for antiviral drug discovery: application to anti-HCV agents” (J Med Chem, 2011)
# Legend:
# [1] = tested on: Hepatitis C virus; experiment: Antiviral activity against Hepatitis C virus subtype 1b Con1 infected in human Huh7 cells assessed as inhibition of HCV replicon-encoded Renilla luciferase reporter activity after 72 hrs by HCV replicon assay; assay type: functional, organism-based, Hepacivirus hominis; details: Con1, Huh-7, 72 h
# How it was run: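 Huh7 cells stably carrying a bicistronic subgenomic genotype 1b (Con1) replicon with Renilla luciferase reporter, seeded at 2 × 10⁴ cells/well the day before. Four-fold serial dilutions in growth medium, no-drug controls on each plate; 3 days at 37 °C, 5% CO₂. Luciferase reagent 20 min, then luminescence (RLU) read; EC₅₀ derived.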
# [2] = Cytotoxicity against human HuH7 cells after 3 days; assay type: cell-based, Huh-7
# How it was run: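 Huh7 replicon cells seeded at 2 × 10⁴ per well one day before dosing. Four-fold serial dilutions in growth medium, no-drug controls on each plate. Incubated 3 days at 37 °C, 5% CO₂. Viability read by CellTiter-Glo luminescence after 20 min with reagent.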
SMILES,EC50 [1],EC90 [1],CC50 at 72 h [2]
COc1nc(N)nc2c1ncn2[C@@H]1O[C@H](COP(=O)(N[C@@H](C)C(=O)OCc2ccccc2)N[C@@H](C)C(=O)OCC(C)(C)C)[C@@H](O)[C@@]1(C)O (mixture of isomers),0.15 µM,0.4 µM,> 100 µM
CCCCNP(=O)(NCCCC)OC[C@H]1O[C@@H](n2cnc3c(OC)nc(N)nc32)[C@](C)(O)[C@@H]1O (mixture of isomers),37.8 µM,> 40 µM,> 100 µM
COc1nc(N)nc2c1ncn2[C@@H]1O[C@H](COP(=O)(N[C@@H](C)C(=O)OC(C)C)N[C@@H](C)C(=O)OC(C)C)[C@@H](O)[C@@]1(C)O (mixture of isomers),0.49 µM,2.1 µM,> 100 µM
COc1nc(N)nc2c1ncn2[C@@H]1O[C@H](COP(=O)(N[C@@H](C)C(=O)OC2CCCCC2)N[C@@H](C)C(=O)OC2CCCCC2)[C@@H](O)[C@@]1(C)O (mixture of isomers),0.05 µM,0.19 µM,> 100 µM
CCCOC(=O)[C@H](C)NP(=O)(N[C@@H](C)C(=O)OCCC)OC[C@H]1O[C@@H](n2cnc3c(OC)nc(N)nc32)[C@](C)(O)[C@@H]1O (mixture of isomers),0.28 µM,1.2 µM,> 100 µM
COc1nc(N)nc2c1ncn2[C@@H]1O[C@H](COP(=O)(N[C@@H](C)C(=O)OC2CCC2)N[C@@H](C)C(=O)OC2CCC2)[C@@H](O)[C@@]1(C)O (mixture of isomers),0.32 µM,0.8 µM,> 100 µM
COc1nc(N)nc2c1ncn2[C@@H]1O[C@H](COP(=O)(N2CCC[C@H]2C(=O)OCc2ccccc2)N2CCC[C@H]2C(=O)OCc2ccccc2)[C@@H](O)[C@@]1(C)O (mixture of isomers),0.52 µM,1.8 µM,> 100 µM
COc1nc(N)nc2c1ncn2[C@@H]1O[C@H](CO)[C@@H](O)[C@@]1(C)O [BETA-2'-C-METHYL-6-O-METHYL GUANOSINE],4.4 µM,19.4 µM,> 100 µM
COc1nc(N)nc2c1ncn2[C@@H]1O[C@H](COP(=O)(N[C@H](C(=O)OC2CCCCC2)C(C)C)N[C@H](C(=O)OC2CCCCC2)C(C)C)[C@@H](O)[C@@]1(C)O (mixture of isomers),2.5 µM,10 µM,20 µM
COc1nc(N)nc2c1ncn2[C@@H]1O[C@H](COP(=O)(N[C@H](C(=O)OCC(C)(C)C)C(C)C)N[C@H](C(=O)OCC(C)(C)C)C(C)C)[C@@H](O)[C@@]1(C)O (mixture of isomers),0.72 µM,2.5 µM,32 µM
CCOc1nc(N)nc2c1ncn2[C@@H]1O[C@H](COP(=O)(N[C@@H](C)C(=O)OC2CCCCC2)N[C@@H](C)C(=O)OC2CCCCC2)[C@@H](O)[C@@]1(C)O (mixture of isomers),0.05 µM,0.15 µM,69 µM
COc1nc(N)nc2c1ncn2[C@@H]1O[C@H](COP(=O)(N[C@@H](C)C(=O)OCC(C)C)N[C@@H](C)C(=O)OCC(C)C)[C@@H](O)[C@@]1(C)O (mixture of isomers),0.07 µM,0.26 µM,> 100 µM
COc1nc(N)nc2c1ncn2[C@@H]1O[C@H](COP(=O)(Nc2ccccc2)N[C@@H](C)C(=O)OCC(C)(C)C)[C@@H](O)[C@@]1(C)O (mixture of isomers),0.27 µM,0.82 µM,> 100 µM
CC[C@H](C)[C@H](NP(=O)(N[C@H](C(=O)OC)[C@@H](C)CC)OC[C@H]1O[C@@H](n2cnc3c(OC)nc(N)nc32)[C@](C)(O)[C@@H]1O)C(=O)OC (mixture of isomers),5.17 µM,29.5 µM,> 100 µM
CCOc1nc(N)nc2c1ncn2[C@@H]1O[C@H](CO)[C@@H](O)[C@@]1(C)O,9.5 µM,24.5 µM,> 100 µM
CCOC(=O)[C@H](C)NP(=O)(N[C@@H](C)C(=O)OCC)OC[C@H]1O[C@@H](n2cnc3c(OC)nc(N)nc32)[C@](C)(O)[C@@H]1O (mixture of isomers),1.2 µM,4.1 µM,> 100 µM
COc1nc(N)nc2c1ncn2[C@@H]1O[C@H](COP(=O)(N[C@@H](C)C(=O)O[C@@H](C)c2ccccc2)N[C@@H](C)C(=O)O[C@@H](C)c2ccccc2)[C@@H](O)[C@@]1(C)O (mixture of isomers),0.49 µM,1.7 µM,88 µM

SMILES,EC50 [1],EC90 [1],CC50 at 72 h [2]
COc1nc(N)nc2c1ncn2[C@@H]1O[C@H](COP(=O)(N2CCOCC2)N2CCOCC2)[C@@H](O)[C@@]1(C)O (mixture of isomers),> 100 µM,> 100 µM,> 100 µM
COc1nc(N)nc2c1ncn2[C@@H]1O[C@H](COP(=O)(N[C@@H](CC(=O)OCc2ccccc2)C(=O)OCc2ccccc2)N[C@@H](CC(=O)OCc2ccccc2)C(=O)OCc2ccccc2)[C@@H](O)[C@@]1(C)O (mixture of isomers),0.61 µM,1.9 µM,> 100 µM
COc1nc(N)nc2c1ncn2[C@@H]1O[C@H](COP(=O)(N[C@@H](CC(C)C)C(=O)OCc2ccccc2)N[C@@H](CC(C)C)C(=O)OCc2ccccc2)[C@@H](O)[C@@]1(C)O (mixture of isomers),0.38 µM,1.31 µM,39 µM
COc1nc(N)nc2c1ncn2[C@@H]1O[C@H](COP(=O)(N[C@@H](C)C(=O)OCC(C)(C)C)N[C@@H](C)C(=O)OC(C)(C)C)[C@@H](O)[C@@]1(C)O (mixture of isomers),0.15 µM,0.57 µM,> 100 µM
COc1nc(N)nc2c1ncn2[C@@H]1O[C@H](COP(=O)(N[C@H](C(=O)OCC(C)(C)C)c2ccccc2)N[C@H](C(=O)OCC(C)(C)C)c2ccccc2)[C@@H](O)[C@@]1(C)O (mixture of isomers),0.27 µM,1.5 µM,24 µM
COc1nc(N)nc2c1ncn2[C@@H]1O[C@H](COP(=O)(N[C@@H](Cc2ccccc2)C(=O)OCc2ccccc2)N[C@@H](Cc2ccccc2)C(=O)OCc2ccccc2)[C@@H](O)[C@@]1(C)O (mixture of isomers),0.32 µM,1.35 µM,67 µM
COc1nc(N)nc2c1ncn2[C@@H]1O[C@H](COP(=O)(Nc2cccc3ccccc23)N[C@@H](C)C(=O)OCC(C)(C)C)[C@@H](O)[C@@]1(C)O (mixture of isomers),0.13 µM,0.56 µM,> 100 µM
COc1nc(N)nc2c1ncn2[C@@H]1O[C@H](COP(=O)(N[C@H](C(=O)N[C@@H](C)C(=O)OCC(C)(C)C)C(C)C)N[C@H](C(=O)N[C@@H](C)C(=O)OCC(C)(C)C)C(C)C)[C@@H](O)[C@@]1(C)O (mixture of isomers),0.54 µM,2.4 µM,> 100 µM
COc1nc(N)nc2c1ncn2[C@@H]1O[C@H](COP(=O)(N[C@@H](CCSC)C(=O)OCc2ccccc2)N[C@@H](CCSC)C(=O)OCc2ccccc2)[C@@H](O)[C@@]1(C)O (mixture of isomers),0.25 µM,0.77 µM,> 100 µM
COc1nc(N)nc2c1ncn2[C@@H]1O[C@H](COP(=O)(N[C@@H](C)C(=O)OCC(C)(C)C)N[C@@H](C)C(=O)OC2CCCCC2)[C@@H](O)[C@@]1(C)O (mixture of isomers),0.04 µM,0.15 µM,> 100 µM
COc1nc(N)nc2c1ncn2[C@@H]1O[C@H](COP(=O)(N[C@@H](C)C(=O)OC2CCCCO2)N[C@@H](C)C(=O)OC2CCCCO2)[C@@H](O)[C@@]1(C)O (mixture of isomers),13.3 µM,29.3 µM,> 100 µM
COc1nc(N)nc2c1ncn2[C@@H]1O[C@H](COP(=O)(NCc2ccccc2)N[C@@H](C)C(=O)OCC(C)(C)C)[C@@H](O)[C@@]1(C)O (mixture of isomers),0.43 µM,1.9 µM,> 100 µM
COc1nc(N)nc2c1ncn2[C@@H]1O[C@H](COP(=O)(N[C@@H](Cc2ccccc2)C(=O)OCC(C)(C)C)N[C@@H](Cc2ccccc2)C(=O)OCC(C)(C)C)[C@@H](O)[C@@]1(C)O (mixture of isomers),0.05 µM,0.21 µM,24 µM
CCOc1nc(N)nc2c1ncn2[C@@H]1O[C@H](COP(=O)(N[C@@H](C)C(=O)OCc2ccccc2)N[C@@H](C)C(=O)OCc2ccccc2)[C@@H](O)[C@@]1(C)O (mixture of isomers),0.29 µM,1 µM,62 µM
COC(=O)C[C@H](NP(=O)(N[C@@H](CC(=O)OC)C(=O)OC)OC[C@H]1O[C@@H](n2cnc3c(OC)nc(N)nc32)[C@](C)(O)[C@@H]1O)C(=O)OC (mixture of isomers),10.2 µM,> 40 µM,> 100 µM
COC(=O)[C@@H]1CCCN1P(=O)(N[C@@H](C)C(=O)OCC(C)(C)C)OC[C@H]1O[C@@H](n2cnc3c(OC)nc(N)nc32)[C@](C)(O)[C@@H]1O (mixture of isomers),0.49 µM,2.2 µM,> 100 µM
COc1nc(N)nc2c1ncn2[C@@H]1O[C@H](COP(=O)(N[C@@H](C)C(=O)OCC2CC2)N[C@@H](C)C(=O)OCC2CC2)[C@@H](O)[C@@]1(C)O (mixture of isomers),0.21 µM,0.66 µM,> 100 µM
